# Source: PubChem
# Only some compounds are listed: those with a hit (about 4.8% of all), similar ones and a draw of the others.
# HSF1 inh – HSF1 inhibition; NIH3T3-HGL HSE-luciferase, MG132-induced, luminescence 8 h; active compounds read low; activity change, negative = inhibition, % at 7.5 µM (by protocol); 0.77% of 300,000 active;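 active = more than half of replicate wells show activity change below -50%, luminescence cut by over half; inconclusive = some wells, but at most half, below -50%; inactive = no replicate well below -50%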;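 also: luciferase reports HSF-1 transcriptional activity via heat shock element; 0% = median of DMSO wells and -100% = zero luminescence signal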
# HSF-1 act – increases HSF-1 driven luciferase reporter signal; NIH3T3-HGL HSF-1 luciferase reporter, MG132, 8 h; 100% = twice DMSO control signal; activation, % at 9 µM; 1.7% of 300,000 active; AID 504408;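 active = mean replicate activation of at least 50% with a set share of replicates each reaching 50%; inconclusive = only one of those two conditions met; inactive = mean below 50% and too few replicates reaching it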;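 also: 0% = median of the neutral control wells and 100% = twice that signal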
# Jurkat NFkB inh – lowers PMA/ionomycin-induced NF-kB signal in Jurkat cells | PMA/ionomycin-induced NF-kB luciferase reporter, luminescence | inhibition, % at 4 µM | 0.53% of 330,000 active; in the data active = inhibition above about 50%
# 697 NFkB inh – lowers PMA/ionomycin-induced NF-kB signal in 697 B cells. 697 B-cell NF-kB luciferase reporter, 16 h. inhibition, % at 4 µM. 0.33% of 330,000 active. AID 435022; in the data active = inhibition above about 35%
# T cruzi inh – T. cruzi replication inhibition. T. cruzi beta-gal in NIH3T3, luminescence, 90 h. 1.4% of 300,000 active. inhibition, % (concentration not given with the values);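 active = mean inhibition across valid replicates above about 55%, limit read from the data; inconclusive = mean below that limit but half or more replicates reach it; inactive = mean below it, under half of replicates reach it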;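 also: signal also drops with host cell toxicity which is not excluded here; 0% = plate median of DMSO wells and 100% = zero luminescence signal; higher percent means less beta-gal luminescence so fewer parasites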
#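 System: Mouse NIH/3T3 fibroblasts infected with β-gal-expressing T. cruzi Tulahuen C4 | Quantity: NIH/3T3 cells, 5,000 per well | Reagent: 5000 reporter trypomastigotes per well | Dosing: Compound pinned at 50 nL/well, DMSO | Schedule: 3 h host attachment, then at least 90 h co-culture | Detection: GalScreen luminescence, 60 min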
# GPR7 antagonist – antagonists of human GPR7 (neuropeptides B/W receptor 1) | GPR7-expressing cells, fluorescence antagonist assay | 1.1% of 290,000 active | inhibition, % at 4.4 µM; in the data active = inhibition above about 16%, passing the limit was not always enough;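 also: cells stimulated with the agonist NPW; 0% = agonist with vehicle and 100% = vehicle without agonist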
# Target sequence (P48145 whole entry, looked up): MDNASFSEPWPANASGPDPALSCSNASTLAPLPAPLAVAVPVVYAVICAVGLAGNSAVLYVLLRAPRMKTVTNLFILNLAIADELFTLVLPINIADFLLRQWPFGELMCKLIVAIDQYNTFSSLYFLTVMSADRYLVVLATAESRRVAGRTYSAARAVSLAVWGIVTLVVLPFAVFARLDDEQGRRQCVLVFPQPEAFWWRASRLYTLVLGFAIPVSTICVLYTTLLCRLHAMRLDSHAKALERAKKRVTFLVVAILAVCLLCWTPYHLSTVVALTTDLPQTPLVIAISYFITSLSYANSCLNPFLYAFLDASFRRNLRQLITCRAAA
# Starred values were filed as active, the others as inactive; ? = inconclusive; nt = no result shown.
SMILES,HSF1 inh,HSF-1 act,Jurkat NFkB inh,697 NFkB inh,T cruzi inh,GPR7 antagonist
CC(=O)CSc1ccc(-c2nc3cc(C)c(C)cc3[nH]2)cn1,-1,-2,-17,-58,14,-2
CC1CCCCN1CCNC(=O)c1ccc2c(c1)N(Cc1ccccc1F)C(=O)c1ccccc1S2=O (stereo not given),-2,-14,-18,-55,14,-5
CC(C)Cn1c(=O)c(C(=O)Nc2ccccc2S(N)(=O)=O)c(O)c2ccccc21,2,5,-5,19,-14,-1
Cc1nn(-c2ccc(F)cc2)c(C)c1CN1CCN(CCC(C)C)C(CCO)C1 (stereo not given),-1,-1,11,-12,11,-1
CC(=O)Nc1cccc(NC(=O)COc2ccc3c(c2)OCO3)c1,26,56*,2,-4,-5,-8
COc1ccc(NCc2nnc(SCC(=O)Nc3cc(C)cc(C)c3)o2)cc1,-1,7,-1,12,5,0
Cc1cnc(NC(=O)c2cccs2)s1,36,83*,-79,-119,-2,-2
COc1cc2c3c(c1OC)C1(C=CC(=O)C=C1)CC3N(C(=O)c1ccccc1)CC2 (stereo not given),25,55*,13,8,28,-10
O=C(NCC(c1cccnc1)N1CCN(c2ccccc2)CC1)C1CCCCC1 (stereo not given),3,14,-8,18,56*,-14
CC(NCC(O)COCCC12CC3CC(CC(C3)C1)C2)c1ccccc1 (stereo not given),-7,-3,13,7,60*,13
Cc1ccc(NC(=O)C2CCN(C(=O)OC(C)(C)C)CC2)cc1S(=O)(=O)N1CCCCC1,nt,nt,4,-6,nt,nt
CC(C)n1cc(/C=C/c2cc[n+](C)cc2)c2ccccc21,-13,0,20,-18,45,3
Cc1cc(NC(=O)c2ccc([N+](=O)[O-])o2)ccc1NC(=O)c1ccco1,69,72*,nt,nt,44,-7
CCCCN(CC)CCNC(=O)c1cc2c(-c3ccc(Cl)cc3)nn(C)c2s1,-7,-7,19,3,57*,14
CCC(C)NC(=O)C1(C)CCC(=O)N1Cc1ccccc1OC (stereo not given),-74*,-80,1,-8,-18,-2
O=C(c1cccc(-c2nnc(-c3ccccc3)o2)c1)N1CCCCC1,40,57*,-60,-84,4,15
O=C(CSc1nccn1Cc1ccco1)Nc1ccc(F)cc1,-1,11,-12,-24,-13,5
O=C(O)c1ccc(N/N=C/c2cccc(F)c2)cc1,-7,-11,-79,-185,-14,-6
COc1cccc(/C=N/Nc2nnc(C)n2N)c1O,39,68*,-6,16,-14,-4
CCC(=O)Nc1cccc(C2=NN(c3ccccc3)C(c3ccc(OC)cc3)C2)c1 (stereo not given),1,31,-2,12,23,-9
Cc1onc(-c2ccccc2)c1NC(=O)N(CCC#N)Cc1ccccc1,9,58*,-16,-55,-4,-6
CCOC(=O)C1(Cc2cccc(OC)c2)CCCN(C(=O)CNC(C)=O)C1 (stereo not given),19,19,-44,-34,-15,2
CCc1ccc2nc(NC(=O)C3CSC4(C)CCC(=O)N34)sc2c1 (stereo not given),14,13,-35,-45,-2,nt
Cc1ccc2c(CN3CCN(Cc4ccccc4)CC3)cc(=O)oc2c1C,5,0,3,10,57*,0
CCN(CCNC(=O)C1CCC(=O)N1Cc1ccc(C)cc1)c1ccccc1 (stereo not given),0,12,-6,7,-15,-1
Cc1ccc(/C=C/C(=O)Nc2cc(=O)n(C)c(=O)n2C)o1,-1,-2,-11,-15,-6,2
O=C(O)c1ccc2ccc3ccccc3c2c1,-4,-3,9,10,-11,nt
